Measurements: ChEMBL document CHEMBL1152866, “Modulation of gene expression via disruption of NF-kappaB signaling by a bacterial small molecule” (Science, 2008)
Active and inactive are the calls of the source. No cut-off for these calls is given here.

Columns and labels:
[1] = biological target: T1, Inhibitor of nuclear factor kappa-B kinase subunit alpha (Mus musculus) (UniProt Q60680); assay: Inhibition of LPS-induced IkappaBalpha phosphorylation in mouse BMDM measured up to 120 mins by Western blot analysis
T1 sequence (whole entry): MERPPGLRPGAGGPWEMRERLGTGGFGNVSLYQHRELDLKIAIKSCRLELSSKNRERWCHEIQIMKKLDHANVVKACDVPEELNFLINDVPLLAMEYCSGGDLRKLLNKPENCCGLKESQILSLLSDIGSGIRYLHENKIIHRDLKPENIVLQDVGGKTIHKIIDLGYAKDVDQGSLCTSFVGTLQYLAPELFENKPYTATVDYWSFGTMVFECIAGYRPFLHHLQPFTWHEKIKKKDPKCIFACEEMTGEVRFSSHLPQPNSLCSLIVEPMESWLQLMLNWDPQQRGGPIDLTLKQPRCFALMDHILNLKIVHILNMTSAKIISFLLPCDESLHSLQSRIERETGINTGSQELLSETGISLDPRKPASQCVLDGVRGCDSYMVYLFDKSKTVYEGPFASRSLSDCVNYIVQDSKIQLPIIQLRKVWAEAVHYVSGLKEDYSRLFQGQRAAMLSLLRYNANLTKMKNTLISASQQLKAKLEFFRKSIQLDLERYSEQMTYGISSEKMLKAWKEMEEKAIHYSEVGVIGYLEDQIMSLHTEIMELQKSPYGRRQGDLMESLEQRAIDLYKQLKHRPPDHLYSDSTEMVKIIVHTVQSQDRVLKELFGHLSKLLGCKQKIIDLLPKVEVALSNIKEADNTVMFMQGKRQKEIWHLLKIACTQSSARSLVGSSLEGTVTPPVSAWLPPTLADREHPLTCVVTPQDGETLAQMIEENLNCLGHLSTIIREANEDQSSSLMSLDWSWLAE

[2] = biological target: T2, MAP kinase p38 (Mus musculus) (UniProt P47811+O08911+Q9WUI1+Q9Z1B7); assay: Inhibition of LPS-induced p38 phosphorylation in mouse BMDM measured up to 120 mins by Western blot analysis
Macrophage [3] = assay: Inhibition of LPS-induced IkappaBalpha expression in C57BL/6 mouse alveolar macrophages measured up to 120 mins by Western blot analysis; format: functional, cell-based
[4] = biological target: T2, MAP kinase p38 (Mus musculus); assay: Inhibition of LPS-induced p38 phosphorylation in C57BL/6 mouse alveolar macrophages measured up to 120 mins by Western blot analysis
[5] = biological target: MAP kinase p38 (Homo sapiens) (UniProt O15264+Q15759+Q16539+P53778); assay: Inhibition of LPS-induced p38 phosphorylation in human THP1 cells measured up to 120 mins by Western blot analysis; format: cell-based; settings: THP-1
[6] = biological target: Transcription factor p65 (Mus musculus) (UniProt Q04207); assay: Inhibition of LPS-induced RelA phosphorylation in mouse BMDM treated 2 hrs after LPS challenge measured up to 120 mins by Western blot analysis
Mus musculus [7] = species: Mus musculus; assay: Inhibition of IKK activity in LPS-induced mouse BMDM assessed as reduction in phosphorylation of RelA treated 2 hrs after LPS challenge measured up to 120 mins by immunoblot analysis
BMDM [8] = assay: Inhibition of LPS-induced MCP-1 mRNA expression in mouse BMDM up to 3 hrs by Northern blot analysis; format: functional, cell-based
BMDM [9] = assay: Inhibition of LPS-induced TNF mRNA expression in mouse BMDM up to 3 hrs by Northern blot analysis; format: functional, cell-based
Macrophage [10] = assay: Inhibition of LPS-induced IRF-1 mRNA expression in mouse alveolar macrophages after 90 mins by Northern blot analysis; format: functional, cell-based
MEF [11] = assay: Inhibition of LPS-induced IkappaBalpha mRNA expression in MEF after 90 mins by Northern blot analysis; format: functional, cell-based; settings: Mus musculus
BMDM [12] = assay: Inhibition of heat-killed Staphylococcus aureus-induced MCP-1 mRNA expression in mouse BMDM by Northern blot analysis; format: functional, cell-based
MEF [13] = assay: Effect on TNF-induced IkappaBalpha mRNA expression in MEF by Northern blot analysis; format: functional, cell-based; settings: Mus musculus
[14] = biological target: T1, Inhibitor of nuclear factor kappa-B kinase subunit alpha (Mus musculus); assay: Inhibition of TNF-induced IkappaBalpha phosphorylation in mouse MEF up to 120 mins by Western blot analysis
MEF [15] = assay: Inhibition of TNF-induced IkappaBbeta expression in mouse MEF up to 120 mins by Western blot analysis; format: functional, cell-based
Mus musculus [16] = species: Mus musculus; assay: Suppression of LPS-induced TNF expression in C57BL/6 transgenic mouse bearing TNF-reporter after 2 hrs by luciferase reporter gene assay; format: functional, organism-based
Procedure, shortened: (§1)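 Animals received an injection of vehicle, LPS, C12, or LPS plus C12. Whole-animal bioluminescence was recorded 2 hours after injection as the read-out of reporter activity.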

Mus musculus [17] = species: Mus musculus; assay: Suppression of LPS-induced TNF expression in C57BL/6 transgenic mouse bearing IkappaBalpha-reporter after 2 hrs by luciferase reporter gene assay; format: functional, organism-based; procedure, shortened: as §1
Epithelial cell = assay: Induction of apoptosis in TNF-stimulated human bronchial epithelial cells assessed as PARP cleavage after 2 hrs by Western blot analysis; format: functional, cell-based
Procedure, shortened: (§2)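 WI38 lung fibroblasts and bronchial epithelial cells were stimulated for 2 hours. The same Western blot was probed for PARP cleavage, total IκBα and phosphorylated IκBα.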

[18] = biological target: T3, Inhibitor of nuclear factor kappa-B kinase subunit alpha (Homo sapiens) (UniProt O15111); assay: Inhibition of IkappaBalpha in human bronchial epithelial cells assessed after 2 hrs by Western blot analysis; format: cell-based; settings: Epithelial cell; procedure, shortened: as §2
T3 sequence (whole entry): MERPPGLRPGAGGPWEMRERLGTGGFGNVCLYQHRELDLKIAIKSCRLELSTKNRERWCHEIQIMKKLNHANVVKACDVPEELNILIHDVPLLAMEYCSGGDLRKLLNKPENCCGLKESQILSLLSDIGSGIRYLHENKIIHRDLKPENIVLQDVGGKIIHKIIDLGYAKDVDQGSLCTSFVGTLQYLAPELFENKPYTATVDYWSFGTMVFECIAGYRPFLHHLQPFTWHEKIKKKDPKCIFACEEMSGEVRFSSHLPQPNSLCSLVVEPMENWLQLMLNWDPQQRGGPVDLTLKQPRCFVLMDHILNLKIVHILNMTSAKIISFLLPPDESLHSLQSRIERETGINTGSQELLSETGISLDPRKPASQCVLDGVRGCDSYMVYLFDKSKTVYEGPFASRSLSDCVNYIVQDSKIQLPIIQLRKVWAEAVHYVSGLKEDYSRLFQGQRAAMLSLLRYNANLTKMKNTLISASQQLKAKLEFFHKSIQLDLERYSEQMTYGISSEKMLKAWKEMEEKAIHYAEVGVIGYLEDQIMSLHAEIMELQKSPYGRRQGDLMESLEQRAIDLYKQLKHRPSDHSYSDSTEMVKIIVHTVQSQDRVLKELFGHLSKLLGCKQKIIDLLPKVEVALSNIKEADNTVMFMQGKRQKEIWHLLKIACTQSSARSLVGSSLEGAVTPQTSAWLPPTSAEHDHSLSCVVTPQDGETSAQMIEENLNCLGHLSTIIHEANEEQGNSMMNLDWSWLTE

PBMC = assay: Inhibition of LPS-induced TNF mRNA expression in human PBMC up to 50 uM by Northern blot analysis; format: functional, cell-based

Sequence of Transcription factor p65 (Mus musculus) (Q04207 whole entry): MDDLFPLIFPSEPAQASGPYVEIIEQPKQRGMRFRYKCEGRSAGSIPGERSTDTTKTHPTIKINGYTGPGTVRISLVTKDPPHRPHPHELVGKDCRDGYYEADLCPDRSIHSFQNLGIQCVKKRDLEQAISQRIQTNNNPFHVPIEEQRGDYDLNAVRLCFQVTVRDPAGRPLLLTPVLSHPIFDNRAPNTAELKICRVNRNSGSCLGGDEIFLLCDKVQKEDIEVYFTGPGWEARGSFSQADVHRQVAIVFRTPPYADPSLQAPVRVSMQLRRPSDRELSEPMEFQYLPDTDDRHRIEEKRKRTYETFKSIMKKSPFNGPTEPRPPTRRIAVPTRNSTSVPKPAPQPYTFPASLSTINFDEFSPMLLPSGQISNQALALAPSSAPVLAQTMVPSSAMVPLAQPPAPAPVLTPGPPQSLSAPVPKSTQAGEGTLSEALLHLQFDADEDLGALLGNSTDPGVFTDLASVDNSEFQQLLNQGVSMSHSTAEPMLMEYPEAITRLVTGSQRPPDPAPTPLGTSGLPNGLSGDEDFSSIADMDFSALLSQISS

Activity [1]: Active
Activity [2]: inactive
Activity [4]: Active
Activity [5]: Active
Activity [6]: Active
Activity (Mus musculus [7]): Active
Activity [14]: Active
Activity (Mus musculus [16]): Active
Activity (Mus musculus [17]): Active
Activity [18]: Active
SMILES: CCCCCCCCCC(=O)CC(=O)N[C@H]1CCOC1=O
Activity (Macrophage [3]): Active
Activity (BMDM [8]): Dose-dependent effect
Activity (BMDM [9]): Dose-dependent effect
Activity (Macrophage [10]): Dose-dependent effect
Activity (MEF [11]): Dose-dependent effect
Activity (BMDM [12]): Active
Activity (MEF [13]): Active
Activity (MEF [15]): Active
Activity (Epithelial cell): Active
Activity (PBMC): Active
